These results are taken from article PMC8456861 (Transplant International, 2021).

The subject of data set [1] is CYP3A4. To be noted: patients with rheumatoid arthritis; cited from earlier work.
The subject of data set [2] is CYP3A4/CYP3A5‐dependent metabolism. The data set is classed as in vivo, patients (kidney transplant recipients with late ABMR). To be noted: for C0/D ratio: week 12, median [IQR].
Data set [3] has as its system CYP3A4/CYP3A5. The data set is classed as in vivo, patients (kidney transplant recipients with late ABMR). To be noted: human, whole blood, C0 level; for C0 at 12 week: week 12, median [IQR].
Data set [4] relates to CYP2C19 and CYP3A4. Nature of the data set: Pantoprazole pharmacokinetics. The data set is classed as in vivo, patients (kidney transplant recipients with late ABMR). The procedure, abridged: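 20 mg pantoprazole given as an i.v. bolus on day 0, week 12 and week 52. At day 0 and week 12, dosing preceded study injection. EDTA blood was drawn pre-dose and 1, 2, 3, 4, 5 and 6 h after dosing, spun at 2000 g for 10 min at 4°C and stored at −80 °C. Plasma levels measured by HPLC-MS/MS. Noncompartmental Cmax, AUC0-last, AUC0-inf and T1/2 reported as median (IQR); Wilcoxon/Mann–Whitney tests.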

Data set [5] has as its system CYP enzymes. To be noted: critically ill patients; cited from earlier work.
The conditions of data set [6]: earlier studies; cited from earlier work.
The subject of data set [7] is CYP3A4. To be noted: 19 patients with active rheumatoid arthritis; cited from earlier work.
The subject of data set [8] is C‐reactive protein (CRP). Nature of the data set: High‐sensitive CRP under clazakizumab. The data set is classed as in vivo, patients (kidney transplant recipients with late ABMR). To be noted: clazakizumab 25 mg s.c. 4‐weekly. The procedure, abridged:
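Serum high-sensitivity CRP measured by latex particle-enhanced immunoturbidimetric assay on an automated analyser (functional sensitivity 0.03 mg/dl). Randomised double-blind design: clazakizumab 25 mg s.c. or 0.9% saline placebo every 4 weeks to week 12, then open clazakizumab 4-weekly to week 52. Data given as median (IQR).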

The nature of data set [9]: Liver parameters. The format is in vivo, patients (kidney transplant recipients with late ABMR). To be noted: ALAT, AST, CHE.
For data set [10], the system named is late antibody‐mediated rejection (ABMR). To be noted: cited from earlier work.
Where [11] appears, read: Clazakizumab arm (n = 10), median (IQR).
Setting [12] is: Placebo arm (clazakizumab in part B), median (IQR).
Where [13] appears, read: Placebo arm (n = 10), median (IQR).

Entries after “also recorded” stand apart in the source; their conditions may differ. Read-outs that look alike come from different tables or passages of the source.

Take tocilizumab: anti‐IL‐6R antibody: in data set [1], the “effect on CYP activity and simvastatin metabolism” value was “restored diminished CYP activity and substantially enhanced the metabolism of simvastatin”.

Regarding `CO[C@H]1C[C@@H]2CC[C@@H](C)[C@@](O)(O2)C(=O)C(=O)N2CCCC[C@H]2C(=O)O[C@H]([C@H](C)C[C@@H]2CC[C@@H](OCCO)[C@H](OC)C2)CC(=O)[C@H](C)/C=C(\C)[C@@H](O)[C@@H](OC)C(=O)[C@H](C)C[C@H](C)/C=C/C=C/C=C/1C` [everolimus], in [2] (single patient, individual course over the study), the “decrease in C0/D ratio” value is reported as “approximately 50%”.

Regarding `C=CC[C@@H]1/C=C(\C)C[C@H](C)C[C@H](OC)[C@H]2O[C@@](O)(C(=O)C(=O)N3CCCC[C@H]3C(=O)O[C@H](/C(C)=C/[C@@H]3CC[C@@H](O)[C@H](OC)C3)[C@H](C)[C@@H](O)CC1=O)[C@H](C)C[C@@H]2OC` [tacrolimus], the C0 at 12 week in [3] (clazakizumab arm (n = 6)) is 7 ng/mL; in data set [3] (placebo arm (n = 7)) it was 6.4 ng/mL. Besides, in [3] (baseline, Clazakizumab arm, median (IQR)), the concentration at 0 day was found to be 5.6 ng/mL. The C0/D ratio in data set [2] (clazakizumab arm (n = 6)) was 2.15 [1.13–4.35] ng/ml/mg; in data set [2] (placebo arm (n = 7)), 2.0 [0.73–2.03] ng/ml/mg.

In the case of `COc1ccnc(C[S+]([O-])c2nc3ccc(OC(F)F)cc3[nH]2)c1OC` (centres unmarked) [pantoprazole], in data set [4] (setting [11]), the “Percent change from day 0 to week 12, AUC0‐inf” value is reported as 4.0 (−6.4‐80.3) Percent and the “Percent change from day 0 to week 12, T1/2” value is on record as 18.4 (−0.4–23.2) Percent. Also, in data set [4] (Clazakizumab arm, median (IQR)), the “Percent change from day 0 to week 52, AUC0‐inf” value is reported as 52.3 (−5.6–64.1) Percent; the “Percent change from day 0 to week 52, AUC0‐last” value is on record as 41.9 (0.4–84.5) Percent; the “Percent change from day 0 to week 52, Cmax” value is 22.5 (1.6‐37.8) Percent; the “Percent change from day 0 to week 52, T1/2” value was 8.8 (−9.7‐56.8) Percent. Further, in data set [4] (setting [12]), the “Percent change from day 0 to week 52, AUC0‐inf” value was 0.72 (−42.7–64.0) Percent and the “Percent change from day 0 to week 52, AUC0‐last” value was 13.6 (−47.2–50.5) Percent. Moreover, in data set [4] (setting [13]), the “Percent change from day 0 to week 12, AUC0‐inf” value is 13.8 (−17.7‐27.8) Percent; the “Percent change from day 0 to week 12, AUC0‐last” value is reported as 15.6 (−18.7‐31.1) Percent; the “Percent change from day 0 to week 12, Cmax” value was 5.7 (−10.7‐41.3) Percent; the “Percent change from day 0 to week 12, T1/2” value was 0.2 (−14.4‐21.5) Percent. In data set [4] (Total (n = 20), median (IQR)), the “Percent change from day 0 to week 12, AUC0‐inf” value was 11.6 (−11.7‐31.4) Percent; the “Percent change from day 0 to week 12, AUC0‐last” value was 10.4 (−8.0‐27.8) Percent; the “Percent change from day 0 to week 12, Cmax” value is 2.1 (−12.2‐26.3) Percent; the “Percent change from day 0 to week 12, T1/2” value is recorded as 5.9 (−4.5–23.2) Percent. In addition, in data set [4] (Total, median (IQR)), the “Percent change from day 0 to week 52, AUC0‐inf” value is listed as 31.9 (−22.5–64.0) Percent; the “Percent change from day 0 to week 52, AUC0‐last” value is 25.3 (−15.9–51.7) Percent; the “Percent change from day 0 to week 52, Cmax” value is listed as 5.5 (−22.1‐33.6) Percent. In addition, the peak level in data set [4] (human, plasma, iv, 20 mg, Cmax, 20 mg i.v., day 0, Total (n = 20), median (IQR)) (Cmax) was 1490 ng/mL. Besides, in [4] (human, plasma, iv, 20 mg, T1/2, 20 mg i.v., day 0, Total (n = 20), median (IQR)), the half-life is 1.08 h. Also, the “half‐life, fold longer than in this study's patients / healthy volunteers” value in [5] is listed as “approximately 5 fold”. Also, in data set [6], the “half‐life” value is “generally less than two hours” and the “time to complete absorption” value is reported as “about 12 hours”.

B1: sarilumab: anti‐IL‐6R antibody (antibody, chains of the INN, looked up, V domains shown)
VH: EVQLVESGGGLVQPGRSLRLSCAASRFTFDDYAMHWVRQAPGKGLEWVSGISWNSGRIGYADSVKGRFTISRDNAENSLFLQMNGLRAEDTALYYCAKGRDSFDIWGQGTMVTVSS
VL: DIQMTQSPSSVSASVGDRVTITCRASQGISSWLAWYQQKPGKAPKLLIYGASSLESGVPSRFSGSGSGTDFTLTISSLQPEDFASYYCQQANSFPYTFGQGTKLEIK
Take B1: the “effect on altered simvastatin exposure” value in data set [7] is given as “fully reversed”.

B2: clazakizumab: monoclonal anti‐IL‐6 antibody (Vitaeris Inc.), 25 mg subcutaneously at 4‐weekly intervals (antibody, chains of the INN, looked up, V domains shown)
VH: EVQLVESGGGLVQPGGSLRLSCAASGFSLSNYYVTWVRQAPGKGLEWVGIIYGSDETAYATSAIGRFTISRDNSKNTLYLQMNSLRAEDTAVYYCARDDSSDWDAKFNLWGQGTLVTVSS
VL: AIQMTQSPSSLSASVGDRVTITCQASQSINNELSWYQQKPGKAPKLLIYRASTLASGVPSRFSGSGSGTDFTLTISSLQPDDFATYYCQQGYSLRNIDNAFGGGTKVEIK
Regarding B2, in data set [4] (IL‐6 blockade up to 52 weeks), the “impact on pantoprazole pharmacokinetics / CYP‐dependent drug metabolism” value is “no clinically meaningful impact; also recorded: did not enhance CYP‐dependent drug metabolism”. The “effect on CRP levels” value in [8] is “suppressed to undetectable levels; also recorded: virtually complete reduction”. For the same molecule, in data set [9], the “effect on liver parameters” value is given as “no meaningful effect”. The “effect on DSA” value in data set [10] (after 3 months) is “significant reduction of DSA”. Also, the “effect on ABMR activity (microcirculation inflammation, molecular ABMR scores)” value in data set [10] (after prolonged treatment) is “modulation of ABMR activity”. Besides, the “effect on progression of graft dysfunction” value in data set [10] (over a period of a year) is listed as “significantly halted the progression of graft dysfunction”.
